Assay outcomes from PubChem.
UHRF1 binding: UHRF1 methylated DNA binding inhibitors, primary screen, counter-screen for MBD2 inhibitor project, biochemical, TR-FRET, human UHRF1, single concentration. actives 0.75% (n = 370,000). inhibition, % at 4.4 µM. E3 ubiquitin-protein ligase UHRF1 (Homo sapiens), Q96T88. UHRF1 binding to methylated oligo; in the data active = inhibition above about 21%;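 also: UHRF1 SRA domain binding a hemimethylated CpG hairpin DNA probe; 0% = median of test compound wells and 100% = reference inhibitor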
DSG3 Ab inh: inhibitors of pemphigus antibody binding to DSG3, primary screen, biochemical, bead-based, flow cytometry, scFv-GFP. DSG3-coupled beads, scFv-anti-DSG3-GFP binding; stronger effect = lower value. Desmoglein-3 (Homo sapiens), P32926. actives 0.48% (n = 310,000). binding (percent of control), % at 10 µM. AID 588358, 2011;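 active = binding more than 3 SD below its plate's average and above zero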;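 also: hits lower antibody fragment binding to DSG3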
Target sequence (P32926 whole entry, looked up, the tested form may be a part): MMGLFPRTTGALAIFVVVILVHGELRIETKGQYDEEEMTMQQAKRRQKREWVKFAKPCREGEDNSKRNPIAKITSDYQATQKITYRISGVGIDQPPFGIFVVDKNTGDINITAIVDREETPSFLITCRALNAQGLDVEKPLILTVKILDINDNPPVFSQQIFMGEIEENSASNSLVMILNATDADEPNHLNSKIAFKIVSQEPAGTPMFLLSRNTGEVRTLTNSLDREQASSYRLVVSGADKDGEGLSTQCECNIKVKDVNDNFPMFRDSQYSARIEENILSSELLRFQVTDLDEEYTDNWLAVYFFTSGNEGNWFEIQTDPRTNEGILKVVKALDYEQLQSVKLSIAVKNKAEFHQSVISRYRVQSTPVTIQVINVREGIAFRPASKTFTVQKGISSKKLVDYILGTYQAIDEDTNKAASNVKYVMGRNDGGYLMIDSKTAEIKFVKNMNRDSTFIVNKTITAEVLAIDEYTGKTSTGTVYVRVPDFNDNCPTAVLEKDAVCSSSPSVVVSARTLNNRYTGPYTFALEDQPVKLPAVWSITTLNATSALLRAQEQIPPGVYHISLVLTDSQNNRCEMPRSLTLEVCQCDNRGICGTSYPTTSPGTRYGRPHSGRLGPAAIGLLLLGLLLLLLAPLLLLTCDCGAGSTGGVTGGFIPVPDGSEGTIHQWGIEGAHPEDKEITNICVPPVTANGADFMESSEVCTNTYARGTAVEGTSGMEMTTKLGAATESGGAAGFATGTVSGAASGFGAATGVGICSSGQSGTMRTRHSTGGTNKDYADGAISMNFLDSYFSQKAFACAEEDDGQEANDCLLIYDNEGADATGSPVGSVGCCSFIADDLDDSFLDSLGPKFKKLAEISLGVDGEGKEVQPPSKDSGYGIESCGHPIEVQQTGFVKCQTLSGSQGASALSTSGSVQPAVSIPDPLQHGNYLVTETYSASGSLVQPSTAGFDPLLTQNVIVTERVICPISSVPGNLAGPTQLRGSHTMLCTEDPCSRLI
NS3 helicase inh: inhibitors of HCV NS3 helicase, primary screen, biochemical, Cy5 molecular beacon fluorescence. Hepatitis C virus NS3 helicase. NS3 helicase DNA unwinding. inhibition, % at 10.9 µM. actives 0.56% (n = 290,000);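 active = inhibition above the mean of all tested compounds plus 3 SD, set per campaign, cut at about 35% in these data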;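 also: 0% = DMSO wells and 100% = thioflavine S control wells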
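Compound dosing – single dose, 10.9 µM nominal final, DMSO 0.8% final · System – NS3 helicase fragment of HCV · Buffer or medium – MOPS pH 6.5, MgCl2, DTT, Tween20, BSA · Signal – Cy5 beacon fluorescence read at start and 1 h · Also added – annealed dual-labelled DNA beacon duplex, ATP-started · Schedule – 1 h at 25 °C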
SUMO1 PPI mod: modulators of SUMO1 protein-protein interactions, primary screen, biochemical, uHTS; Small ubiquitin-related modifier 1 (Homo sapiens), P63165; SUMO1 binding to a labelled peptide, TR-FRET, 1 h; inhibition, % at 20 µM; actives 0.33% (n = 360,000); AID 602429, 2012
DNMT1 block: human DNMT1 methyltransferase inhibitors, primary screen, biochemical, molecular beacon, fluorescence, HinP1I cleavage, uHTS; actives 0.83% (n = 360,000); AID 588458, 2011; inhibition (reported as % activation of signal), % at 10 µM; DNA (cytosine-5)-methyltransferase 1 (Homo sapiens), P26358; in the data active = inhibition above about 50%
MBD2 inh: inhibitors of MBD2 binding to methylated DNA, primary screen, biochemical, TR-FRET, DNA-binding domain, human | Methyl-CpG-binding domain protein 2 (Homo sapiens), Q9UBB5 | MBD2 binding to methylated oligonucleotide | inhibition, % at 4.4 µM | actives 0.31% (n = 370,000) | AID 686964, 2013; in the data active = inhibition above about 13%
NS3 helicase cf: HCV NS3 helicase inhibitors, retest, confirmation, biochemical, Cy5 molecular beacon fluorescence, triplicate; shares compounds with NS3 helicase inh; NS3 helicase DNA unwinding; inhibition, % at 10.9 µM; actives 31% (n = 1,600); AID 1943, 2009;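 active = inhibition above the mean of all tested compounds plus 3 SD, cutoff set per campaign, cut at about 36% in these data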
DNA FID counter: compounds displacing fluorescent DNA intercalator, artefact control for HCV NS3 helicase inhibitor project, biochemical, FID fluorescence, triplicate; shares compounds with NS3 helicase inh; actives 4% (n = 1,600); AID 1945, 2009; DNA fluorescent intercalator displacement; inhibition, % at 7.9 µM;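 also: 0% = vehicle and 100% = reference compound; higher means more displacement of ethidium bromide from the DNA hairpin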
Starred values were filed as active, the others as inactive. Most compounds without a hit are left out; they make up all but 2.5% or so of the library. Rule as the data show it, unless noted: active = inhibition above about 37%; inactive = the rest.

CCc1cc(=O)oc2cc(C)c(CN3CCCCC3)c(O)c12 was read as UHRF1 binding 7.4, NS3 helicase inh 36.4*, SUMO1 PPI mod 36.6, DNMT1 block 8.7, MBD2 inh 5.9, NS3 helicase cf -24.3 and DNA FID counter -4.6.
Screening O=C(N/N=C/c1cc(Cl)cc([N+](=O)[O-])c1O)c1ccc2c(c1)OCO2 returned UHRF1 binding -3.3, DSG3 Ab inh 128.8, NS3 helicase inh 52.2*, SUMO1 PPI mod -21.1, DNMT1 block 3.2, MBD2 inh 0.2, NS3 helicase cf -7.7 and DNA FID counter 6.6.
For CCCCNC(=O)COC(=O)c1c2c(nc3ccccc13)/C(=C/c1cccs1)CC2 the results were UHRF1 binding -2.8, DSG3 Ab inh 96.2, NS3 helicase inh 37.9*, SUMO1 PPI mod -8.9, DNMT1 block -23.5, MBD2 inh -5.0, NS3 helicase cf -11.7 and DNA FID counter -5.6.
Cc1ccc(C(=O)N/N=C\c2ccc(-c3ccc(Cl)c(Cl)c3)o2)cn1 was read as UHRF1 binding 3.3, DSG3 Ab inh 104.6, NS3 helicase inh 69.4*, SUMO1 PPI mod -11.4, DNMT1 block 17.0, MBD2 inh 8.6, NS3 helicase cf -7.5 and DNA FID counter -7.1.
Screening NC(CSC1(c2ccc(F)cc2)c2ccccc2-c2ccccc21)C(=O)O (stereo not drawn) returned UHRF1 binding -1.4, DSG3 Ab inh 95.4, SUMO1 PPI mod -0.9, DNMT1 block 15.2 and MBD2 inh -2.2.
`O=c1c(C(c2ccc(Cl)cc2)c2c(O)nc3n(c2=O)CCS3)c(O)nc2n1CCS2` gave UHRF1 binding -0.3, DSG3 Ab inh 113.4, NS3 helicase inh 46.6*, SUMO1 PPI mod 12.7, DNMT1 block 2.9, MBD2 inh 3.2, NS3 helicase cf 22.6 and DNA FID counter 1.6.
Cn1c(CCN2CCN(c3ccccn3)CC2)nc2cc(NC(=O)COc3ccc([N+](=O)[O-])cc3)ccc21 was read as UHRF1 binding -1.2, DSG3 Ab inh 88.7, NS3 helicase inh 37.8*, SUMO1 PPI mod 29.4, DNMT1 block 1.3, MBD2 inh -2.6, NS3 helicase cf 9.0 and DNA FID counter 10.2.
`Cc1ccc(S(=O)(=O)N(C)CC(=O)NNC(=O)CCC(=O)c2ccc(F)cc2)cc1` gave UHRF1 binding 7.9, DSG3 Ab inh 126.1, SUMO1 PPI mod -0.4, DNMT1 block -2.5 and MBD2 inh 3.4.
Screening O=C1/C(=C\c2ccco2)CCC/C1=C\c1ccco1 returned UHRF1 binding 55.9*, DSG3 Ab inh 150.8, NS3 helicase inh 48.2*, SUMO1 PPI mod -4.3, DNMT1 block 73.0*, MBD2 inh 18.6*, NS3 helicase cf 27.1 and DNA FID counter 28.1.
For CCN(CC)CCN1C(=O)C(=O)/C(=C(/O)c2ccc(S(=O)(=O)N3CCOCC3)cc2)C1c1ccc(C(C)(C)C)cc1 (stereo not drawn) the results were DSG3 Ab inh 87.7, NS3 helicase inh 45.7*, SUMO1 PPI mod -21.1, DNMT1 block 1.3, NS3 helicase cf -5.9 and DNA FID counter -20.9.
CN1N=C2c3ccccc3CCC2C1c1ccc(Cl)cc1 (stereo not drawn) was read as UHRF1 binding 1.0, DSG3 Ab inh 110.7, NS3 helicase inh 0.1, SUMO1 PPI mod -5.0, DNMT1 block 7.1 and MBD2 inh 0.5.
Screening O=C(NCc1ccco1)c1nn(-c2ccccc2)c(=O)c2ccccc12 returned UHRF1 binding 1.0, DSG3 Ab inh 103.3, NS3 helicase inh -3.3, SUMO1 PPI mod -4.2, DNMT1 block -6.8 and MBD2 inh -2.3.
`Nn1c(SCc2ccccc2)nc2c(cnn2-c2ccccc2)c1=O` gave UHRF1 binding 1.8, DSG3 Ab inh 103.0, NS3 helicase inh -7.8, SUMO1 PPI mod 0.8, DNMT1 block 48.8 and MBD2 inh 0.6.
`COC(=O)c1ccc(N2NC(=O)/C(=C/c3cc(OC)c(OC)c(OC)c3)C2=O)cc1` gave UHRF1 binding 1.0, DSG3 Ab inh 114.5, NS3 helicase inh -8.9, SUMO1 PPI mod 1.1, DNMT1 block -3.5 and MBD2 inh -1.6.
`CC(=O)C1=C(O)C(=O)OC1c1ccc(C)cc1` (stereo not drawn) gave UHRF1 binding -3.8, DSG3 Ab inh 98.1, NS3 helicase inh -3.2, SUMO1 PPI mod 5.1, DNMT1 block 1.4 and MBD2 inh -0.2.
`O=C1N/C(=C/c2cccn2-c2ccc(F)cc2)C(=O)N1Cc1ccccc1` gave UHRF1 binding -6.8, DSG3 Ab inh 103.1, NS3 helicase inh 0.1, SUMO1 PPI mod -2.7, DNMT1 block 5.4 and MBD2 inh -1.5.
Screening COCCNC(=O)C1(C)CCCN(C(=O)c2cccc3ccccc23)C1 (stereo not drawn) returned UHRF1 binding -0.6, SUMO1 PPI mod 1.4, DNMT1 block -1.5 and MBD2 inh -5.7.
C/C(=N\NC(=O)c1ccccc1)c1ccc2c(c1)OCO2 was read as UHRF1 binding -1.4, DSG3 Ab inh 96.1, NS3 helicase inh 7.4, SUMO1 PPI mod 3.1, DNMT1 block 5.0 and MBD2 inh -1.2.
For O=C1/C(=C/c2cccnc2)CCC/C1=C\c1cccnc1 the results were UHRF1 binding -2.0, NS3 helicase inh -0.9 and MBD2 inh -1.5.
For CCOc1ccc(-n2nc3ccc(N)cc3n2)cc1 the results were UHRF1 binding -3.8, DSG3 Ab inh 115.0, NS3 helicase inh 44.1*, SUMO1 PPI mod -9.2, DNMT1 block -30.9, MBD2 inh -1.4, NS3 helicase cf -14.6 and DNA FID counter -0.7.
O=c1c2ccccc2sn1-c1ccccc1 was read as UHRF1 binding 5.7, DSG3 Ab inh inconclusive, NS3 helicase inh 4.4, SUMO1 PPI mod -0.7, DNMT1 block 1.2 and MBD2 inh 4.3.
For O=C1CC(=O)N(c2ccccc2)c2ccccc21 the results were UHRF1 binding 1.1, DSG3 Ab inh 109.0, NS3 helicase inh -4.4, SUMO1 PPI mod 3.4, DNMT1 block 1.1 and MBD2 inh 2.4.
`CCCCOc1ccc(C(=O)Nc2ccc(S(=O)(=O)Nc3onc(C)c3C)cc2)cc1` gave UHRF1 binding -0.1, NS3 helicase inh 40.5*, SUMO1 PPI mod 6.3, DNMT1 block 1.4, MBD2 inh -3.6, NS3 helicase cf 53.8* and DNA FID counter -21.0.
